Test results as given in ChEMBL document CHEMBL1649574, “Prevalence and characterization of heterogeneous vancomycin-intermediate Staphylococcus aureus isolates from 14 cities in China” (2009).
In brackets after ≈: the same amount, converted by molar mass.

Columns and labels:
Assay type in all cases: functional
[1] = system: Staphylococcus aureus; assay: Antimicrobial activity against SCCmec type III vancomycin-intermediate Staphylococcus aureus isolate 15b52 by agar dilution method
Outline: (§1)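 Agar-dilution MICs were measured on a subset of 200 blood MRSA isolates from China. Agents: oxacillin, rifampin, gentamicin, levofloxacin, erythromycin, vancomycin, teicoplanin, tigecycline, ceftobiprole and linezolid. Phenotype came from the PAP-AUC ratio of each isolate to S. aureus Mu3 (VSSA <0.9; hVISA 0.9 to 1.3; VISA ≥1.3), read on BHI agar with 0 to 8.0 mg/liter vancomycin after 48 h at 35°C.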

[2] = system: Staphylococcus aureus; assay: Antimicrobial activity against SCCmec type III vancomycin-intermediate Staphylococcus aureus isolate b6k7974 by agar dilution method; outline: as §1
[3] = system: Staphylococcus aureus; assay: Antimicrobial activity against vancomycin-susceptible Staphylococcus aureus assessed as growth inhibition at 4 times MIC; parameters: scale not given: the % may be the effect or the level left
[4] = system: Staphylococcus aureus; assay: Antimicrobial activity against heterogeneous vancomycin-intermediate Staphylococcus aureus assessed as growth inhibition at 0.125 times MIC; parameters: scale not given: the % may be the effect or the level left
[5] = system: Staphylococcus aureus; assay: Antimicrobial activity against heterogeneous vancomycin-intermediate Staphylococcus aureus by agar dilution method; outline: as §1
[6] = system: Staphylococcus aureus; assay: Antimicrobial activity against SCCmec type II vancomycin-intermediate Staphylococcus aureus isolate 4sy32 by agar dilution method; outline: as §1
[7] = system: Staphylococcus aureus; assay: Antimicrobial activity against heterogeneous vancomycin-intermediate Staphylococcus aureus assessed as growth inhibition at 0.5 times MIC; parameters: scale not given: the % may be the effect or the level left
[8] = system: Staphylococcus aureus; assay: Antimicrobial activity against heterogeneous vancomycin-intermediate Staphylococcus aureus assessed as growth inhibition at 0.25 times MIC; parameters: scale not given: the % may be the effect or the level left
[9] = system: Staphylococcus aureus; assay: Antimicrobial activity against SCCmec type III vancomycin-intermediate Staphylococcus aureus isolate gs07022 by agar dilution method; outline: as §1
[10] = system: Staphylococcus aureus; assay: Antimicrobial activity against heterogeneous vancomycin-intermediate Staphylococcus aureus assessed as susceptible isolates by agar dilution method
Outline: (§2)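 MICs by agar dilution for all 200 MRSA blood isolates (oxacillin, rifampin, gentamicin, levofloxacin, erythromycin, vancomycin, teicoplanin, tigecycline, ceftobiprole, linezolid). Isolates were grouped by PAP-AUC ratio against S. aureus Mu3: below 0.9 VSSA, 0.9 to 1.3 hVISA, 1.3 or more VISA.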

[11] = system: Staphylococcus aureus; assay: Antimicrobial activity against vancomycin-susceptible Staphylococcus aureus assessed as growth inhibition at 0.25 times MIC; parameters: scale not given: the % may be the effect or the level left
[12] = system: Staphylococcus aureus; assay: Antimicrobial activity against heterogeneous vancomycin-intermediate Staphylococcus aureus assessed as growth inhibition at 2 times MIC; parameters: scale not given: the % may be the effect or the level left
[13] = system: Staphylococcus aureus; assay: Antimicrobial activity against SCCmec type III vancomycin-intermediate Staphylococcus aureus isolate gz06040 by agar dilution method; outline: as §1
[14] = system: Staphylococcus aureus; assay: Antimicrobial activity against SCCmec type III vancomycin-intermediate Staphylococcus aureus isolate b5k3578 by agar dilution method; outline: as §1
[15] = system: Staphylococcus aureus; assay: Antimicrobial activity against vancomycin-susceptible Staphylococcus aureus assessed as growth inhibition at 16 times MIC; parameters: scale not given: the % may be the effect or the level left
[16] = system: Staphylococcus aureus; assay: Antimicrobial activity against vancomycin-susceptible Staphylococcus aureus by agar dilution method; outline: as §1
[17] = system: Staphylococcus aureus; assay: Antimicrobial activity against SCCmec type III vancomycin-intermediate Staphylococcus aureus isolate gz07030 by agar dilution method; outline: as §1
[18] = system: Staphylococcus aureus; assay: Antimicrobial activity against heterogeneous vancomycin-intermediate Staphylococcus aureus assessed as growth inhibition at 4 times MIC; parameters: scale not given: the % may be the effect or the level left
[19] = system: Staphylococcus aureus; assay: Antimicrobial activity against vancomycin-intermediate Staphylococcus aureus by agar dilution method; outline: as §1
[20] = system: Staphylococcus aureus; assay: Antimicrobial activity against SCCmec type III vancomycin-intermediate Staphylococcus aureus isolate b6k1642 by agar dilution method; outline: as §1
[21] = system: Staphylococcus aureus; assay: Antimicrobial activity against SCCmec type III vancomycin-intermediate Staphylococcus aureus isolate b3k5923 by agar dilution method; outline: as §1
[22] = system: Staphylococcus aureus; assay: Antimicrobial activity against SCCmec type II vancomycin-intermediate Staphylococcus aureus isolate 4sy39 by agar dilution method; outline: as §1
[23] = system: Staphylococcus aureus; assay: Antimicrobial activity against SCCmec type III vancomycin-intermediate Staphylococcus aureus isolate sh07043 by agar dilution method; outline: as §1
[24] = system: Staphylococcus aureus; assay: Antimicrobial activity against vancomycin-susceptible Staphylococcus aureus assessed as growth inhibition at 2 times MIC; parameters: scale not given: the % may be the effect or the level left
[25] = system: Staphylococcus aureus; assay: Antimicrobial activity against heterogeneous vancomycin-susceptible Staphylococcus aureus assessed as susceptible isolates by agar dilution method; outline: as §2
[26] = system: Staphylococcus aureus; assay: Antimicrobial activity against SCCmec type III vancomycin-intermediate Staphylococcus aureus isolate gz06051 by agar dilution method; outline: as §1
[27] = system: Staphylococcus aureus; assay: Antimicrobial activity against SCCmec type II vancomycin-intermediate Staphylococcus aureus isolate b2k4781 by agar dilution method; outline: as §1
[28] = system: Staphylococcus aureus; assay: Antimicrobial activity against SCCmec type III vancomycin-intermediate Staphylococcus aureus isolate b5k3529 by agar dilution method; outline: as §1
[29] = system: Staphylococcus aureus; assay: Antimicrobial activity against SCCmec type III vancomycin-intermediate Staphylococcus aureus isolate b4k6307 by agar dilution method; outline: as §1
[30] = system: Staphylococcus aureus; assay: Antimicrobial activity against vancomycin-susceptible Staphylococcus aureus assessed as growth inhibition at 0.125 times MIC; parameters: scale not given: the % may be the effect or the level left
[31] = system: Staphylococcus aureus; assay: Antimicrobial activity against SCCmec type III vancomycin-intermediate Staphylococcus aureus isolate b2k3421 by agar dilution method; outline: as §1
[32] = system: Staphylococcus aureus; assay: Antimicrobial activity against SCCmec type III vancomycin-intermediate Staphylococcus aureus isolate 11b091 by agar dilution method; outline: as §1
[33] = system: Staphylococcus aureus; assay: Antimicrobial activity against SCCmec type II vancomycin-intermediate Staphylococcus aureus isolate 6zjsau7 by agar dilution method; outline: as §1
[34] = system: Staphylococcus aureus; assay: Antimicrobial activity against SCCmec type III vancomycin-intermediate Staphylococcus aureus isolate b3k2345 by agar dilution method; outline: as §1
[35] = system: Staphylococcus aureus; assay: Antimicrobial activity against SCCmec type II vancomycin-intermediate Staphylococcus aureus isolate 07b63 by agar dilution method; outline: as §1
[36] = system: Staphylococcus aureus; assay: Antimicrobial activity against SCCmec type III vancomycin-intermediate Staphylococcus aureus isolate zj07028 by agar dilution method; outline: as §1
[37] = system: Staphylococcus aureus; assay: Antimicrobial activity against SCCmec type III vancomycin-intermediate Staphylococcus aureus isolate 13b16 by agar dilution method; outline: as §1
[38] = system: Staphylococcus aureus; assay: Antimicrobial activity against heterogeneous vancomycin-intermediate Staphylococcus aureus assessed as intermediate isolates by agar dilution method; outline: as §2
[39] = system: Staphylococcus aureus; assay: Antimicrobial activity against SCCmec type II vancomycin-intermediate Staphylococcus aureus isolate sh06024 by agar dilution method; outline: as §1
[40] = system: Staphylococcus aureus; assay: Antimicrobial activity against SCCmec type III vancomycin-intermediate Staphylococcus aureus isolate xa07029 by agar dilution method; outline: as §1
[41] = system: Staphylococcus aureus; assay: Antimicrobial activity against heterogeneous vancomycin-intermediate Staphylococcus aureus assessed as growth inhibition at 16 times MIC; parameters: scale not given: the % may be the effect or the level left
[42] = system: Staphylococcus aureus; assay: Antimicrobial activity against SCCmec type IV vancomycin-intermediate Staphylococcus aureus isolate 06b41 by agar dilution method; outline: as §1
[43] = system: Staphylococcus aureus; assay: Antimicrobial activity against SCCmec type III vancomycin-intermediate Staphylococcus aureus isolate 5zjsau3 by agar dilution method; outline: as §1
[44] = system: Staphylococcus aureus; assay: Antimicrobial activity against heterogeneous vancomycin-susceptible Staphylococcus aureus assessed as intermediate isolates by agar dilution method
[45] = system: Staphylococcus aureus; assay: Antimicrobial activity against vancomycin-susceptible Staphylococcus aureus assessed as growth inhibition at 0.5 times MIC; parameters: scale not given: the % may be the effect or the level left
[46] = system: Staphylococcus aureus; assay: Antimicrobial activity against heterogeneous vancomycin-intermediate Staphylococcus aureus assessed as growth inhibition at MIC; parameters: scale not given: the % may be the effect or the level left
[47] = system: Staphylococcus aureus; assay: Antimicrobial activity against SCCmec type III vancomycin-intermediate Staphylococcus aureus isolate bd4768 by agar dilution method; outline: as §1
[48] = system: Staphylococcus aureus; assay: Antimicrobial activity against vancomycin-susceptible Staphylococcus aureus assessed as growth inhibition at MIC; parameters: scale not given: the % may be the effect or the level left

SMILES: Nc1nc(/C(=N/O)C(=O)N[C@@H]2C(=O)N3C(C(=O)O)=C(/C=C4\CCN([C@@H]5CCNC5)C4=O)CS[C@H]23)ns1 [CEFTOBIPROLE]
- MIC [1]: 2 µg/mL (≈ 3.74 µM)
- MIC [2]: 2 µg/mL (≈ 3.74 µM)
- Activity [3]: 100%
- Activity [4]: 0%
- MIC50 [5]: 2 µg/mL (≈ 3.74 µM)
- MIC90 [5]: 2 µg/mL (≈ 3.74 µM)
- MIC [6]: 0.5 µg/mL (≈ 0.935 µM)
- Activity [7]: 11.1%
- Activity [8]: 0%
- MIC [9]: 1 µg/mL (≈ 1.87 µM)
- Activity [10]: 100%
- Activity [11]: 2.31%
- Activity [12]: 96.3%
- MIC [13]: 1 µg/mL (≈ 1.87 µM)
- MIC [14]: 2 µg/mL (≈ 3.74 µM)
- Activity [15]: 100%
- MIC50 [16]: 2 µg/mL (≈ 3.74 µM)
- MIC90 [16]: 2 µg/mL (≈ 3.74 µM)
- MIC [17]: 2 µg/mL (≈ 3.74 µM)
- Activity [18]: 100%
- MIC [19]: 0.5 µg/mL (≈ 0.935 µM)
- MIC [20]: 2 µg/mL (≈ 3.74 µM)
- MIC [21]: 2 µg/mL (≈ 3.74 µM)
- MIC [22]: 0.5 µg/mL (≈ 0.935 µM)
- MIC [23]: 2 µg/mL (≈ 3.74 µM)
- Activity [24]: 100%
- Activity [25]: 100%
- MIC [26]: 2 µg/mL (≈ 3.74 µM)
- MIC [27]: 2 µg/mL (≈ 3.74 µM)
- MIC [28]: 2 µg/mL (≈ 3.74 µM)
- MIC [29]: 1 µg/mL (≈ 1.87 µM)
- Activity [30]: 0%
- MIC [31]: 2 µg/mL (≈ 3.74 µM)
- MIC [32]: 2 µg/mL (≈ 3.74 µM)
- MIC [33]: 4 µg/mL (≈ 7.48 µM)
- MIC [34]: 2 µg/mL (≈ 3.74 µM)
- MIC [35]: 1 µg/mL (≈ 1.87 µM)
- MIC [36]: 2 µg/mL (≈ 3.74 µM)
- MIC [37]: 1 µg/mL (≈ 1.87 µM)
- Activity [38]: 0%
- MIC [39]: 2 µg/mL (≈ 3.74 µM)
- MIC [40]: 2 µg/mL (≈ 3.74 µM)
- Activity [41]: 100%
- MIC [42]: 1 µg/mL (≈ 1.87 µM)
- MIC [43]: 0.5 µg/mL (≈ 0.935 µM)
- Activity [44]: 0%
- Activity [45]: 4.62%
- Activity [46]: 33.3%
- MIC [47]: 2 µg/mL (≈ 3.74 µM)
- Activity [48]: 27.2%
